# A selection: hits, their analogues and other compounds. The true share with any hit is near 2.6%.
# E-selectin induc = E-selectin induction in HUVECs, primary screen, imaging, HUVEC, immunofluorescence imaging, single point | P16581 | normalized: neutral wells 0, TNF-alpha wells 100 | activation, % at 7.58 µM | hit rate 0.37% among 260,000;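 active = mean E-selectin-positive cell signal at least 10% of the positive control, reached in at least 60% of replicates, without over 20% cell loss; inconclusive = no rule given, readout overlaps actives, possibly toxicity-flagged; inactive = the rest, including those meeting only one limit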
#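 assay system = HUVEC, human umbilical vein endothelial cells | input = 3,000 HUVEC seeded per well | medium = EGM-2 growth medium on 0.1% gelatin-coated wells | dosing = one compound dose added by pin transfer | signal = immunofluorescence imaging | read-out basis = % PE-positive cells | control set = TNF-alpha, DMSO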
# ERAP1 HTS inh = human ERAP1 aminopeptidase inhibitors, primary screen, biochemical, single point, plate reader; recombinant ERAP1, Leu-AMC fluorescence, 60 min; inhibition, % at 10.7 µM; hit rate 0.15% among 340,000; AID 652197, 2013;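 active = mean replicate inhibition of at least 30%, or all replicates individually reaching that 30% level; inactive = mean below 30% and not every replicate reaching it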;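 note: 0% = neutral control wells and 100% = L-leucinethiol positive control wells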
# F508del corr = F508del CFTR correction, initial screen, CFBE line, single point; CFBE cells, YFP halide quenching; stimulated with forskolin plus potentiator P3; % fluorescence drop versus neutral controls; activity (quench increase), % at 7.58 µM; hit rate 0.36% among 350,000;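 active = mean added fluorescence quench of at least 8% versus neutral control, with both replicates also reaching 8%; inconclusive = only one of the mean or replicate conditions met; inactive = mean below 8% and not both replicates reaching 8%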;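 note: cells transiently co-express mutant CFTR-F508del with the halide-sensitive YFP; corrector assay measuring rescue of mutant channel to the surface after 24 h compound exposure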
# DENV2 CPE = inhibitors of DENV2 cytopathic effect, primary screen, cell-based, plate reader, single concentration. DENV2-infected cells, cytopathic effect rescue. CPE inhibition, % at 9.99 µM. hit rate 1.7% among 350,000. AID 651640, 2012; in the data active = CPE inhibition above about 20%, passing the limit was not always enough; inconclusive = no clear call, values can overlap the other calls; tested in BHK-21 cells;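 note: 0% = median of neutral control wells and 100% = median of positive control wells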
# INS-1E GSIS act = GLuc luminescence reporter in INS-1E cells, primary screen for activators of glucose-dependent secretion of insulin | INS-1E GLuc reporter insulin secretion, 2-3 h | activation, % at 16.6 µM | hit rate 0.61% among 370,000;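 active = lowest replicate activation of at least 40%, so every replicate reaches that level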;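 note: 0% = median of neutral control wells and 100% = median of IBMX positive control wells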
# miR122 inh = miR-122 Renilla sensor signal increase in Huh7, primary screen, miR-122 inhibitor project, cell-based, single point, plate reader | Huh7 miR-122 Renilla luciferase sensor, 48 h; neutral wells = 0, positive control = 100 | activation (reporter increase), % at 12.5 µM | hit rate 0.3% among 340,000 | AID 602342, 2012;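 active = mean replicate activation score at least 90 and every replicate individually at or above 90; inconclusive = only one of the two criteria met; inactive = neither criterion met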;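 note: higher luciferase means less miR-122 activity so hits act as miR-122 inhibitors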
# * = called active by the depositor; u = inconclusive; x = not tested or not shown; ! = not confirmed by another sample; [ ] = dose if it differs, or a comment.
SMILES,E-selectin induc,ERAP1 HTS inh,F508del corr,DENV2 CPE,INS-1E GSIS act,miR122 inh
CC=Cc1ccc2n(c1=O)C[C@@H]1[C@@H](CO)[C@H](C(=O)NCCC)N(CCC(F)(F)F)[C@H]21 (mixture of isomers),-2,-6,-1,7,23,2[16.7 µM]
CO[C@@H]1CN(C)C(=O)c2ccc(NS(=O)(=O)C3CCCCC3)cc2OC[C@@H](C)NC[C@@H]1C,0,0,3,-11,7,-1[16.7 µM]
C#CCN(C[C@H]1[C@H](OC(=O)Nc2c(C)noc2C)[C@H](OC(=O)Nc2c(C)noc2C)C[C@@H](C(=O)OC)[C@H]1C(=O)OC)S(=O)(=O)c1ccc(C)cc1,1,-1,2,70*,-6,-1
COc1ccc(S(=O)(=O)N[C@H]2CC[C@@H](CC(=O)O)O[C@H]2CO)cc1,0,2,-2,-1,6,x
CCOc1ccc(CNC(=S)N/N=C/c2ccc(OC)c(OC)c2)cc1,-1,x,-4,x,-14,x
CC1=C(/C=C/C(C)=C/C=C/C(C)=C\C(=O)O)C(C)(C)CCC1,0,-2,-1,3,x,16
COCC(=O)N(C)C[C@H]1Oc2ncc(-c3ccccc3OC)cc2C(=O)N([C@@H](C)CO)C[C@@H]1C,0,0,-2,21*,7,-1[16.7 µM]
C[C@H](O)C#Cc1ccc2c(c1)O[C@@H](CN(C)C(=O)Cc1ccccn1)[C@H](C)CN([C@H](C)CO)S2(=O)=O,0,-3,1,-5,23,6[16.7 µM]
COc1cccc(CN2[C@@H]3CNC[C@H]2C3c2ccc(-c3cccc(OC)c3)cc2)c1 (stereo partly specified),0,-1,-1,12,11,x
Oc1c(N=Nc2nn[nH]n2)ccc2ccccc12,0,-1,0,69*,-13,x
COc1cccc(-c2nc(N3CCN(C)CC3)c3ccccc3n2)c1O,x,-3,14*,4,-2,6
Cc1cn([C@H]2C[C@H](O)[C@@H](CNCc3ccc4ncccc4c3)O2)c(=O)[nH]c1=O,1,11,2,94*,4,-3
COc1cccc(-c2ccc(C3[C@@H]4CN(S(=O)(=O)c5cn(C)cn5)C[C@H]3N4)cc2)c1 (stereo partly specified),0,x,0,131*!,10,x
COc1ccc(N(CC(=O)NCCSc2ccccc2)S(=O)(=O)c2ccccc2)c(OC)c1,0,-5,-1,88*,x,7
CC(C)C#Cc1ccc([C@H]2[C@H](CO)N3CCCCN(CC4CC4)C[C@@H]23)cc1,0,1,2,26*,-10,-29[16.7 µM]
C[C@H](CO)N1C[C@H](C)[C@H](CN(C)C(=O)Cc2ccccn2)Oc2cc(C#Cc3ccccc3)ccc2S1(=O)=O,1,-2,3,u,-12,-1[16.7 µM]
Cc1noc(C)c1NC(=O)Nc1ccc2c(c1)C(=O)N([C@H](C)CO)C[C@H](C)[C@H](CN(C)S(=O)(=O)c1ccccc1)OCCCC[C@@H](C)O2,0,-3,2,8,18,4[16.7 µM]
COc1ccc(NC(=O)N[C@H]2CC[C@H](CCNS(=O)(=O)c3ccccc3F)O[C@@H]2CO)cc1,0,-1,0,13,-11,x
COc1cc(/C=N/NC(=O)C(=O)Nc2ccccn2)ccc1O,x,x,x,x,2,-3
O=C(C1CCCN(S(=O)(=O)c2ccccc2)C1)N1CCN(c2ncccn2)CC1 (stereo unspecified),x,x,x,x,x,-2
O=C(Nc1ccc(F)cc1)N1C[C@H]2[C@@H](c3ccccc31)[C@@H](CO)N2C(=O)Cc1ccccn1,0,0,6,-4,-11,-21[16.7 µM]
O=C(Nc1ccc2c(c1)[C@H]1C[C@H](CC(=O)N3CCOCC3)O[C@H](CO)[C@H]1O2)NC1CCCCC1,0,-1,-3,3,-2,1[16.7 µM]
CNCCCC1c2ccccc2C=Cc2ccccc21,0,-1,-5,26*,-26,-5
C/C=C/c1ccc([C@H]2[C@H](CO)N3C(=O)CN(Cc4ccccc4)C[C@@H]23)cc1,0,-2,-4,-1,-7,x
O=C(OCc1ccccc1Cl)c1cc([N+](=O)[O-])ccc1N1CCOCC1,0,1,2,u,23,2
SMILES,E-selectin induc,ERAP1 HTS inh,F508del corr,DENV2 CPE,INS-1E GSIS act,miR122 inh
CC(C)n1c(=O)[nH]c2ccccc21,x,-1,-1,-2,18,x
CN(C)c1ccc(NC(=S)NC23CC4CC(CC(C4)C2)C3)cc1,73*,3,-3,-3,18,6
CCN1[C@@H]2Cn3c(ccc(-c4ccccc4OC)c3=O)[C@H]1[C@@H](C(=O)NCc1ccccn1)[C@@H]2CO,0,1,0,2,0,-3[16.7 µM]
COc1ccc(C(=O)Nc2ccc(CN3C(=O)[C@]4(O[C@H](CC(=O)N5Cc6ccccc6C[C@H]5CO)[C@@H]([Si](C)(C)c5ccc(OC)cc5)[C@@H]4C)c4ccccc43)cc2)cc1,x,-4,0,0,x,x
COc1cc(C)c(S(=O)(=O)NOCc2ccccc2)c(C)c1C,x,4,1,6,-25,84
CNC[C@H]1Oc2ccc(NC(=O)C3CC3)cc2C(=O)N([C@@H](C)CO)C[C@H]1C,0,0,2,-8,18,-5[16.7 µM]
OC[C@H]1[C@@H](c2ccc(C#CC3(O)CCCC3)cc2)[C@@H]2CN(Cc3ccccc3F)CCCCN12,0,0,3,41*,-11,-15[16.7 µM]
COc1ccccc1-c1cccc(-c2nc(C(=O)Nc3nccs3)cc3c2[C@@H](CCO)N(C(=O)CC2CC2)C3)c1,0,45*,-4,5,5,x
COc1ccccc1N(CC(=O)N1CCCC1)S(=O)(=O)c1ccc(C)cc1,0,3,0,54*,-2,x
C[C@@H]1CN([C@@H](C)CO)C(=O)Cc2cc(NS(C)(=O)=O)ccc2O[C@H]1CN(C)Cc1ccc(Oc2ccccc2)cc1,8,-1,3,30*,-37,-10[16.7 µM]
C[C@H](CO)N1C[C@H](C)[C@@H](CN(C)C(=O)c2ccc(F)cc2)Oc2ncc(-c3ccc(F)cc3)cc2C1=O,0,0,0,48*,-7,-5[16.7 µM]
Nc1nc(SCC(=O)N2CCN(c3ccc(F)cc3)CC2)n[nH]1,4,-1,2,40*,6,-1
CCNC(=O)[C@H]1[C@H](CO)[C@H]2Cn3c(ccc(-c4ccccc4F)c3=O)[C@@H]1N2C(=O)CC,0,2,2,0,32,1[16.7 µM]
O=C(Nc1ccc(C(F)(F)F)cc1)N[C@H]1CC[C@@H](CCn2cc(C3(O)CCCC3)nn2)O[C@@H]1CO,0,-1,2,1,-20,x

# Screening data: PubChem, Broad Institute
